The values that follow come from ChEMBL document CHEMBL4028848, “Discovery of N-{4-[5-(4-Fluorophenyl)-3-methyl-2-methylsulfanyl-3H-imidazol-4-yl]-pyridin-2-yl}-acetamide (CBS-3595), a Dual p38α MAPK/PDE-4 Inhibitor with Activity against TNFα-Related Diseases” (J Med Chem, 2017).

The structures appear in SMILES notation. Active and inactive are the calls of the source. No cut-off for these calls is given here.

Data set [1] deals with Mitogen-activated protein kinase 1 (Homo sapiens) (UniProt P28482). Briefly: Inhibition of MAPK1 (unknown origin) at 10 uM.
A further data set relates to Liver. Nature of the data set: Drug level in human liver microsomes treated with CBS-3595 at 10 to 100 uM. The class given is ADME, microsome. An outline of the steps:
(§1)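 Test compound incubated at 10, 30 and 100 μM with liver microsomes from rat, Cynomolgus monkey or human, and metabolites monitored.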
In general terms: Liver microsomes are vesicles of endoplasmic reticulum, rich in cytochrome P450 enzymes.

Data set [2] in a line: Drug level in cynomolgus monkey liver microsomes treated with CBS-3595 at 10 to 100 uM. It is filed as ADME, Macaca fascicularis, microsome. Summed up:
as §1

A further data set relates to Canis familiaris. Briefly: Tmax in Beagle dog assessed as 4-(4-(4-fluorophenyl)-1-methyl-2-(methylsulfinyl)-1H-imidazol-5-yl)pyridin-2-amine level at 40 mg/kg, po by LC-MS/MS analysis. The class given is ADME, organism-based, Canis lupus familiaris. The following applies: in vivo.
For data set [3], the target named is Mitogen-activated protein kinase 8 (Homo sapiens) (UniProt P45983). Nature of the data set: Inhibition of JNK1alpha1 (unknown origin) at 10 uM.
Data set [4] in a line: Drug uptake in LPS-stimulated female Lewis rat serum at 10 mg/kg, po pretreated for 5 hrs followed by LPS addition measured after 1.5 hrs post dose. It is filed as ADME, organism-based. The following applies: read-out: Drug uptake. Summed up:
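Female Lewis rats, n = 8/group, dosed orally at 10 mg/kg at 1, 3 or 5 h before LPS challenge. Serum aliquots taken 1.5 h after LPS were used to measure drug concentration.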

The nature of data set [5]: AUC (infinity) in human at 20 mg, po administered as single dose. The class given is ADME, organism-based. Further details: dose 20 mg, time infinity, route oral. The following applies: in vivo. Summed up:
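Placebo-controlled, single-blind, randomized, consecutive-dosing study in healthy subjects given single oral doses, with 10 mg also given fasting and fed in a crossover. Plasma parent and active metabolite were measured predose and from 0.25 to 36 h post dose. PK parameters were derived from individual concentration–time profiles and reported as means.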

A short description of data set [6]: Half life in male Sprague-Dawley rat at 30 mg/kg, po by LC-MS/MS analysis. It is filed as ADME, organism-based. The following applies: in vivo.
The subject of data set [7] is Rattus norvegicus. Nature of the data set: Toxicity in single po dosed rat assessed as effect on respiratory rate at 30 mg/kg, po administered as single dose. The following applies: in vivo. The class given is organism-based.
Data set [8] in a line: Drug metabolism in cynomolgus monkey liver microsomes assessed as 4-(4-(4-fluorophenyl)-1-methyl-2-(methylsulfonyl)-1H-imidazol-5-yl)pyridin-2-amine formation at 10 to 100 uM. It is filed as ADME, Macaca fascicularis, microsome. An outline of the steps:
as §1

Data set [9] can be described thus: AUC (0 to infinity) in Beagle dog at 40 mg/kg, po by LC-MS/MS analysis. The following applies: in vivo. Further details: dose 40 mg/kg, time infinity, route oral. It is filed as ADME, organism-based, Canis lupus familiaris. An outline of the steps:
(§2)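 Toxicokinetics from a maximum-tolerated-dose study in four Beagle dogs given 40 mg/kg orally. Plasma levels of both parent and its predominant metabolite were monitored.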

In data set [10] the test system is Rattus norvegicus. Briefly: In vivo inhibition of P38 MAPKalpha in Sprague-Dawley rat assessed as decrease in LPS-stimulated TNFalpha level in serum at 10 mg/kg, po pretreated for 1 hr followed by LPS addition measured after 2 hrs relative to control. It is filed as functional. An outline of the steps:
(§3)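 Sprague–Dawley rats (8/group) were dosed orally with vehicle or 1, 3 or 10 mg/kg. LPS 0.1 mg/kg i.v. was given 1 h after dosing. Blood was collected 2 h later and serum TNFα measured. Inhibition was calculated relative to the mean of vehicle-treated animals.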

The test system of data set [11] is Rattus norvegicus. Briefly: In vivo inhibition of P38 MAPKalpha in Sprague-Dawley rat assessed as decrease in LPS-stimulated TNFalpha level in serum at 1 mg/kg, po pretreated for 1 hr followed by LPS addition measured after 2 hrs relative to control. It is filed as functional. An outline of the steps:
as §3

Data set [12] in a line: Cmax in mongrel dog at 30 mg/kg, po by LC-MS/MS analysis. It is filed as ADME, organism-based, Canis lupus familiaris. Further details: dose 30 mg/kg, route oral. The following applies: in vivo. Summed up:
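Oral single-dose PK; plasma concentrations of parent and metabolite measured. Dogs: blood sampled 0.25 to 24 h after dosing. Humans: healthy subjects, placebo-controlled single-blind randomized consecutive dosing, plasma sampled predose and 0.25–36 h post dose. 10 mg also given fasting and fed in crossover. Parameters derived from individual concentration–time profiles.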

The subject of data set [13] is Homo sapiens. Nature of the data set: Toxicity in human assessed as effect on heart rate at 50 mg, po administered as single dose. The class given is organism-based. The following applies: in vivo.
The test system of data set [14] is Rattus norvegicus. Briefly: In vivo inhibition of P38 MAPKalpha in Sprague-Dawley rat assessed as decrease in LPS-stimulated TNFalpha level in serum at 3 mg/kg, po pretreated for 1 hr followed by LPS addition measured after 2 hrs relative to control. The class given is functional.
For data set [15], the system named is Rattus norvegicus. Briefly: Toxicity in Sprague-Dawley rat assessed as piloerection at 2000 mg/kg, po administered via gavage measured on day 1 and 2. It is filed as organism-based. The following applies: in vivo.
Data set [16] has as its system Homo sapiens. Nature of the data set: Toxicity in human assessed as effect on blood pressure at 50 mg, po administered as single dose. It is filed as organism-based. The following applies: in vivo.
Data set [17] has as its system Rattus norvegicus. Nature of the data set: Antiarthritic activity in Lewis rat assessed as collagen oligomeric matrix protein level in serum at 50 mg/kg, po qd administered for 10 days (Rbv = 0.17 +/- 0.02 U/l). It is filed as functional. Summed up:
(§4)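 Collagen-induced arthritis in male Lewis rats (5–6 per group). Groups received vehicle, dexamethasone 1 mg/kg, test item 50 mg/kg once daily, or 25 mg/kg twice daily for 10 days. Body weight, arthritic score and paw volume were monitored, and serum COMP was measured at the end.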

Another data set deals with Salmonella typhimurium. Nature of the data set: Genotoxicity in Salmonella typhimurium in presence of S9 fraction by Ames test. The class given is toxicity. The following applies: salmonella enterica subsp. enterica serovar typhimurium. Summed up:
(§5)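 Bacterial reverse mutation (Ames) test in S. typhimurium and E. coli strains, run with and without S9 mix.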
(In general: The Ames test detects mutagens through reverse mutation in bacteria.)

Data set [18] deals with Rattus norvegicus. Briefly: Antiarthritic activity in Lewis rat assessed as change in paw volume at 50 mg/kg, po qd administered for 10 days. It is filed as functional, organism-based. Summed up:
as §4

In a further data set the test system is Lymphocyte. Briefly: Clastogenicity in human lymphocytes in presence of S9 fraction by microneucleus test. It is filed as toxicity, cell-based. An outline of the steps: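 Cytogenetic clastogenicity assay in cultured human lymphocytes, run with and without S9 mix.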
A short description of data set [19]: AUC (0 to t) in male Sprague-Dawley rat at 30 mg/kg, po by LC-MS/MS analysis. The class given is ADME, organism-based. The following applies: in vivo. Summed up:
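Rats of each sex received a single oral dose of 30 mg/kg. Plasma concentration–time profiles of parent were determined separately for females and males.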

A further data set relates to Escherichia coli. Briefly: Genotoxicity in Escherichia coli in absence of S9 fraction by Ames test. It is filed as toxicity. Summed up:
as §5

Data set [20] is described as follows: Cmax in Beagle dog at 40 mg/kg, po by LC-MS/MS analysis. Further details: dose 40 mg/kg, route oral. The class given is ADME, organism-based, Canis lupus familiaris. The following applies: in vivo. Summed up:
as §2

The next data set has as its system Cynomolgus monkey. Briefly: Toxicity in cynomolgus monkey assessed as induction of trchycardia at 6 to 20 mg/kg, po measured after 0.5 to 6 hrs post dose. The class given is organism-based, Macaca fascicularis. The following applies: in vivo.
Data set [21] has as its system Rattus norvegicus. Nature of the data set: Toxicity in Sprague-Dawley rat assessed as increase in histopathological changes at 150 mg/kg, po administered via gavage for daily 28 days followed by 2 weeks off without dosing. The class given is organism-based. The following applies: in vivo.
The target of data set [22] is CDK3/Cyclin E (Homo sapiens) (UniProt P24864+Q00526). Nature of the data set: Inhibition of CDK3/cyclinE (unknown origin) at 10 uM relative to control. It is filed as protein-complex assay.
The target in data set [23] is Casein kinase I isoform delta (Homo sapiens) (UniProt P48730). Briefly: Inhibition of CK1delta (unknown origin) at 10 uM relative to control.
For a further data set, the system named is Mus musculus. Nature of the data set: In vivo inhibition of P38 MAPKalpha in BALB/c mouse assessed as decrease in LPS/GalN-stimulated TNFalpha level in plasma at 3 mg/kg, po administered via gavage pretreated for 1 hr followed by LPS/GalN addition measured after 1.5 hrs relative to control. It is filed as functional. An outline of the steps: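 Male BALB/c mice, n = 6/group, given 3, 10 or 30 mg/kg orally by gavage 1 h before i.p. D-GalN (500 mg/kg) plus LPS (1.5 μg/kg). Blood was taken by cardiac puncture and plasma TNFα measured against a vehicle-only control.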

Sequence of Mitogen-activated protein kinase 8 (Homo sapiens) (P45983 whole entry): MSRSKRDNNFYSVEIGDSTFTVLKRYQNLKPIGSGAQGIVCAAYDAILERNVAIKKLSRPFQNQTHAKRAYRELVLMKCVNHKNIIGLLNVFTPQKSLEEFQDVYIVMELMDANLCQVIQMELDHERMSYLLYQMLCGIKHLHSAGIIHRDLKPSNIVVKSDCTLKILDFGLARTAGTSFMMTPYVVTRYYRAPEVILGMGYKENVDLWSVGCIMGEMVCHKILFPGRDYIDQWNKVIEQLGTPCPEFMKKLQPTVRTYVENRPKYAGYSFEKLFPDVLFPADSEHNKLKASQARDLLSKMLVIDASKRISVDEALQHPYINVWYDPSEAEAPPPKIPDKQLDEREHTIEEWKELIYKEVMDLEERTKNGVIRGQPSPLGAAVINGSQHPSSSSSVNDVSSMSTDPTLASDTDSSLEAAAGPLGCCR
Sequence of CDK3/Cyclin E (Homo sapiens) (P24864 whole entry, looked up, canonical isoform): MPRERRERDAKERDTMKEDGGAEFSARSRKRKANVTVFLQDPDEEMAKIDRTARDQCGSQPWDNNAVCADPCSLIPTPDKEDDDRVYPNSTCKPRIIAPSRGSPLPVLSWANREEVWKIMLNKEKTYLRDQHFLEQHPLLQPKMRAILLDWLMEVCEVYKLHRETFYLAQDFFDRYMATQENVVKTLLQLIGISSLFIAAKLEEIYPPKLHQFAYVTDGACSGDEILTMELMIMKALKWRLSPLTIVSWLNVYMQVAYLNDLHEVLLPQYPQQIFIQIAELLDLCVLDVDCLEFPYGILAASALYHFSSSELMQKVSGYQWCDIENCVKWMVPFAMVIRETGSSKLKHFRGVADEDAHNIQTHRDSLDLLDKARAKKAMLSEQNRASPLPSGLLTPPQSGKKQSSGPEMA
Sequence of CDK3/Cyclin E (Homo sapiens) (Q00526 whole entry, looked up, canonical isoform): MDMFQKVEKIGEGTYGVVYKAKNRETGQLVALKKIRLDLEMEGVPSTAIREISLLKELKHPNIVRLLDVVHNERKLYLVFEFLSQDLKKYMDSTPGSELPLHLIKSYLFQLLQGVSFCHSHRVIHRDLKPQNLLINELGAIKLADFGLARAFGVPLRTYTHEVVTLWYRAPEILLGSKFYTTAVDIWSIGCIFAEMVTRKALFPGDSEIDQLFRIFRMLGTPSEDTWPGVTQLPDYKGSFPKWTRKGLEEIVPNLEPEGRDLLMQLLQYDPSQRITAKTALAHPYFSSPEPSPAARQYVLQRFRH
Sequence of Casein kinase I isoform delta (Homo sapiens) (P48730 whole entry, looked up, canonical isoform): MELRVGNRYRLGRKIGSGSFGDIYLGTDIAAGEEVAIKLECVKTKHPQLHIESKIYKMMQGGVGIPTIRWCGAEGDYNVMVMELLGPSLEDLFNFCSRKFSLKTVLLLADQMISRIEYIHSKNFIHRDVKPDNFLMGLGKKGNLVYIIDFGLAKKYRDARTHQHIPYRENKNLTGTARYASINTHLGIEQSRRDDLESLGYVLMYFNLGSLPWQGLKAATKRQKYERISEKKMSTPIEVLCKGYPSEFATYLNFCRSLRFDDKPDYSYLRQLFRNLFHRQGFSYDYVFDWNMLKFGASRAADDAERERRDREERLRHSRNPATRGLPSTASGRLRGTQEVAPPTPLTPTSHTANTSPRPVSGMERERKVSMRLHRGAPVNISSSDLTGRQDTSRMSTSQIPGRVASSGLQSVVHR
Sequence of Mitogen-activated protein kinase 1 (Homo sapiens) (P28482 whole entry): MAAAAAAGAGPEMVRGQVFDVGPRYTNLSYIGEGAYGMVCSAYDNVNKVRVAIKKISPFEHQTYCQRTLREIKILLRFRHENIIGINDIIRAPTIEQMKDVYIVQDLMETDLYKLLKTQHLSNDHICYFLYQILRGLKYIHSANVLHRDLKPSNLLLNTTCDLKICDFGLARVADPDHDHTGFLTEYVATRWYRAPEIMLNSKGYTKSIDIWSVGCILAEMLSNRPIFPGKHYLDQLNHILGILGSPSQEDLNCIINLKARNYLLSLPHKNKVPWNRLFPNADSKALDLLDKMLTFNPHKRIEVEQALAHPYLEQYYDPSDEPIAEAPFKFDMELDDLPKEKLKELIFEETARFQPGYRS

For `Cn1c([S+](C)[O-])nc(-c2ccc(F)cc2)c1-c1ccnc(N)c1` (stereo not given), the inhibition entry in data set [1] and in [3] was “inactive” in each case. The Drug metabolism result (in the data set on Liver; in data set [2]) was “Metabolite_Detected” in each case. In the data set on Canis familiaris, the Tmax was found to be 4 h.
For the molecule `CC(=O)Nc1cc(-c2c(-c3ccc(F)cc3)nc([S+](C)[O-])n2C)ccn1` (stereo not given), the concentration at 1.5 h in [4] is 871 ng/mL. Further, the total exposure AUC(0-inf) in data set [5] came out at 2.24 µM·h; in data set [9], 120 µM·h. Besides, the half-life in [6] is 1.8 h. Also, the Activity result in the data set with Rattus norvegicus [7] was “Non-Toxic”; in the data set with Homo sapiens [13], “Non-Toxic”; with Rattus norvegicus [15], “Toxic”; in the data set on Homo sapiens [16], “Non-Toxic”; in the data set on Rattus norvegicus [17], 0.08 U/L; in the data set with Salmonella typhimurium, “Non-Toxic”. Besides, the Activity entry in the data set with Lymphocyte was “Non-Toxic”; with Escherichia coli, “Non-Toxic”; with Cynomolgus monkey, “Toxic”; in the data set with Rattus norvegicus [21], “Toxic”. Besides, the Drug metabolism result in data set [8] is recorded as “Metabolite_Detected”. Also, the inhibition in vivo at 10 mg/kg in the data set on Rattus norvegicus [10] amounted to 96%. Moreover, in the data set on Rattus norvegicus [11], the inhibition in vivo at 1 mg/kg worked out at 43%. For the same molecule, the Cmax in data set [12] was determined as 14.3 µM; in data set [20], 15.6 µM. Moreover, the inhibition in vivo at 3 mg/kg in the data set with Rattus norvegicus [14] came to 88%; in the data set on Mus musculus it was 82%. In the data set on Rattus norvegicus [18], the outcome was inactive. This molecule registered an area under the curve AUC(0-t) in [19] of 29.8 µM·h. Moreover, the results for the inhibition in [22] and in [23] were 55% and 94%, respectively.

The term inhibition denotes the relative decrease from the control value, in per cent. In general, Tmax refers to the time from dosing to the highest level. One may read the AUC(0-inf) as the area under the concentration-time curve extrapolated to infinity. Broadly, the half-life is the time in which the quantity being followed falls by half. What is called inhibition in vivo is the share of the control response that was lost under treatment. For orientation: Cmax means the maximum level reached in the sampled fluid or tissue. In general, AUC(0-t) refers to exposure summed from dosing to a finite time, without extrapolation to infinity.
